PMC8551014 (Nature chemical biology, 2021)
“Also recorded” adds a separate entry of the source.

What was measured:
[1] = molecular target: dpIRE1α* (dephosphorylated IRE1α*) (Homo sapiens, UniProt O75460); test: In vitro determination of dpIRE1α*–inhibitor complex Kdimer; format: biochemical; details: relative to apo-dpIRE1α*
Method in brief: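 IRE1α* dephosphorylated overnight at 4 °C with λ-PPase (5:1 molar) in HEPES pH 7.5/NaCl/1 mM MnCl2/DTT/Brij 35; checked by phospho-protein blot. Then titrated two-fold from 2 or 4 μM in Tris pH 7.5 assay buffer; 30 min RT with 50 μM test compound. Alexa647-quencher XBP1 mini-substrate (6 μM final). Fluorescence ex 650/em 665 nm. n=3, mean ± SEM.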

IRE1α* = IRE1α* (Homo sapiens, UniProt O75460); test: In vitro determination of IRE1α*–inhibitor complex Kdimer; format: biochemical; details: inhibitor-bound IRE1α*
IRE1α*, sequence (O75460 547-977): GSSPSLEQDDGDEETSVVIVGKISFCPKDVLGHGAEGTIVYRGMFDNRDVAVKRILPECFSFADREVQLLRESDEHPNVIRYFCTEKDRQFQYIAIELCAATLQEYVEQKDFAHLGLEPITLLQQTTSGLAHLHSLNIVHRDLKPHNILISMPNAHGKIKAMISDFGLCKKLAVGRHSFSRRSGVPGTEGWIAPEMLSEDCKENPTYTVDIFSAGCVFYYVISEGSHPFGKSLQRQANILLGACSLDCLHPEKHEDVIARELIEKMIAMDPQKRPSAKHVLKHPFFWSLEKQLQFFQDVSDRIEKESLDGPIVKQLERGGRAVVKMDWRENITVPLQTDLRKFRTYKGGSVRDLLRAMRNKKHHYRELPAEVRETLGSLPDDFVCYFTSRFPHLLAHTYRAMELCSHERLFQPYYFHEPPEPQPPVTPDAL

[2] = system: mouse splenocytes (C57BL/6); test: Plasma cell differentiation of LPS-treated mouse splenocytes, flow cytometry; format: cell-based
Method in brief: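 Splenocytes cultured 3 days ±1 μg/mL LPS with test compound (20–1.25 μM, two-fold, DMSO 1:2000). Cells stained with LIVE/DEAD near-IR (1:1000, 20 min, ice), then anti-CD19/CD45R/CD138 (15 min, ice), then permeabilized for intracellular XBP1s. Plasmablasts gated as CD19+ B220-low CD138-high; division from vital-dye dilution. n=3, mean ± SEM; one-tailed t-test.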

XBP1 mRNA splicing = XBP1 mRNA splicing in ER-stressed INS-1 cells; format: cell-based, rat; details: INS-1 cells treated with brefeldin A or thapsigargin and KIRA8
Method in brief: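 Parental INS-1 cells on poly-D-lysine, grown 48 h. Test compound or DMSO given 1 h before brefeldin A, thapsigargin or DTT. In the sequential format: 10 μM first compound for 30 min, then second compound (0.5 or 1 μM) for 30 min, then 2 mM DTT. Intron-spanning XBP1 RT-PCR, PstI digest, EtBr gel, % spliced. n=3, mean ± SEM; two-tailed t-test versus DTT.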

[3] = system: mouse splenocytes (C57BL/6); test: ELISA for secreted IgM from LPS-treated splenocytes; format: cell-based; details: 1 μg/mL LPS for three days, 20 μM-1.25 μM
Method in brief: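 C57BL/6 splenocytes, red cells lysed, CellTrace Violet-loaded, plated at 2.5 × 10^5 cells/well in complete RPMI; ±1 μg/ml LPS; test compound in two-fold dilutions (20–1.25 μM) from DMSO at 1:2000 final; 3 days, 37 °C, 5% CO2. Supernatant IgM by ELISA: 1 μg/ml goat anti-IgM capture, anti-IgM-HRP (1:3000), TMB, 1 N H2SO4 stop, A450. n=3, mean ± SEM; one-tailed t-test.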

[4] = 1 μg/mL LPS for three days, 20 μM-1.25 μM

dpIRE1α* (dephosphorylated IRE1α*), sequence (O75460 547-977): as above

lowering of Kdimer of dpIRE1α* when complexed to ligand [1] | Structure (SMILES) | formation of RNase active dimers / dimerization affinity of IRE1α* (IRE1α*) | XBP1s expression in B cells [2, 4] | plasma cell differentiation, CD138+ [2, 4] | toxicity to splenocytes ([2]; 10 μM and 20 μM KIRA8, LPS, three days) | XBP1 mRNA splicing (XBP1 mRNA splicing) | IgM secretion [3]
~ 80 times | NC(=O)Nc1cc(-c2cccc(F)c2)sc1C(=O)N[C@H]1CCCNC1 [AZD7762] | – | – | – | – | – | –
– | Cc1ccc2c(NS(=O)(=O)c3ccccc3Cl)cccc2c1Oc1ncccc1-c1ccnc(N[C@H]2CCCNC2)n1 [KIRA8] | unable to form RNase active dimers at any concentration tested | reductions | reductions | cellular toxicity | completely suppresses; also recorded: almost completely suppressed | reductions
~ 80 times | O=C(Nc1c[nH]nc1-c1nc2ccc(CN3CCOCC3)cc2[nH]1)NC1CC1 [AT9283] | – | – | – | – | – | –
